Source: PubChem BioAssay (several laboratories)
Rows were chosen to be rich in hits. Some 12% of all compounds tested hit in one or more screens of this group.
ABCG2 block: ABCG2 efflux pump inhibitors, primary screen, multiplex with ABCB1, IgMXP3 cells, flow cytometry | inhibition, % at 6.6 µM | 190,000 tested, 0.1% active | JC-1 efflux | Broad substrate specificity ATP-binding cassette transporter ABCG2 (Homo sapiens), Q9UNQ0;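 active = inhibition above 80%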;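 also: 0% = DMSO and 100% = nicardipine control wells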
Target sequence (Q9UNQ0 whole entry, looked up): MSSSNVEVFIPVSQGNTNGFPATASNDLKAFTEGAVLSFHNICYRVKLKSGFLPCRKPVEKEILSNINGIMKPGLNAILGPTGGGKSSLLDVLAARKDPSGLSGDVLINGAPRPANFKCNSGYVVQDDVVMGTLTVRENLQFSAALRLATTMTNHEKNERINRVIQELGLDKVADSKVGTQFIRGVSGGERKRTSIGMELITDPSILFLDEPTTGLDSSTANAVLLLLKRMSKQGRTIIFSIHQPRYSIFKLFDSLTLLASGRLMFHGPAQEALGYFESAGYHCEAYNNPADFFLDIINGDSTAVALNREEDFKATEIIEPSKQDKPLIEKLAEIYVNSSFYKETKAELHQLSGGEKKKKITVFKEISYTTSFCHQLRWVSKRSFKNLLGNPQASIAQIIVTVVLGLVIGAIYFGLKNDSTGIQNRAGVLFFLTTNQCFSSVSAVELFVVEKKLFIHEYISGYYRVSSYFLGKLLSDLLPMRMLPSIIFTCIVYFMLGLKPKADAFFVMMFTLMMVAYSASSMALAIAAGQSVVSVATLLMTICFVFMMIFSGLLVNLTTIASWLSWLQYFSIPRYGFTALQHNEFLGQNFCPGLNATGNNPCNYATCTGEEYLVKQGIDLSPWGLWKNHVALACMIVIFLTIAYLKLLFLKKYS
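Test system: IgMXP3 (ABCG2) plus far-red-tagged CCRF-Adr (ABCB1) cells. Reagent: JC-1 dye as substrate. Timing: 10 min exposure at 25 °C with rotation, no wash. Measured by: flow cytometric JC-1 green MFI at 530 nm. Read-out: percent efflux inhibition, scaled nicardipine 100% to DMSO 0%. Control set: nicardipine and DMSO wells.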
Lmaj promast: Leishmania major promastigote growth inhibition, primary screen; Leishmania major promastigotes, resazurin fluorescence viability; inhibition, % at 10 µM; 200,000 tested, 9% active; in the data active = inhibition above about 50%;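 also: promastigotes grown with compound for 44 hours at 28 °C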
RAM inhibit: inhibitors of the yeast RAM network, primary screen, dse1pr::URA3 reporter, 5-FOA selection; AID 868, 2007; 190,000 tested, 1.8% active; inhibition, % at 50 µM; S. cerevisiae dse1pr::URA3 reporter, 5-FOA growth OD615, 2 d; analog-sensitive cbk1-as2 kinase mutant strain;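 active = inhibition above a set limit, 3 SD over mean compound inhibition, cut at about 8.4% in these data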;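 also: 0% = DMSO-only wells with no growth and 100% = 10 µM 1-NA-PP1 full growth; inhibition rescues growth on 5-FOA so higher OD means more RAM inhibition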
ABCB1 block: ABCB1 efflux pump inhibitors, primary screen, cell-based, multiplex, flow cytometry, ABCG2 counter-screen. ATP-dependent translocase ABCB1 (Homo sapiens), P08183. CCRF-Adr cells, JC-1 efflux. inhibition, % at 6.6 µM. 190,000 tested, 0.067% active; in the data active = inhibition above about 40%;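 also: 0% = vehicle and 100% = reference inhibitor; higher value means more JC-1 retained so stronger ABCB1 efflux block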
WT yeast gro inh: growth inhibition of WT strain, primary screen, mitochondrial fusion inhibitor project, WT and mutant strains, chemical genetic; inhibition, % at 10 µM; 190,000 tested, 2.1% active; AID 1362, 2008; mitochondrial fusion phenotypic screen; in the data active = inhibition above about 58%; tested in S. cerevisiae
Numbers without * were called inactive; x = no result shown.

SMILES | ABCG2 block | Lmaj promast | RAM inhibit | ABCB1 block | WT yeast gro inh
O=C(O)C1C2C=CC(C2)C1C(=O)NCc1ccccn1 (centres undefined) | 2 | -2 | 0 | 0 | -33
CCC(C)NC(=S)N1CCN(C(c2ccccc2)c2ccccc2)CC1 (centres undefined) | 5 | 46 | -1 | 0 | 69*
O=C(Nc1ccccc1C(=O)N1CCCCC1)NC1CCCCC1 | 0 | -6 | 1 | 0 | -7
Cc1ccc(C(=O)CSc2nnnn2C(C)C)c(C)c1 | 6 | 34 | 0 | 1 | -9
COc1ccc(NC(=O)COC(=O)c2c3c(nc4ccccc24)CCCC3)cc1Cl | -1 | 23 | 1 | 0 | 63*
CS(=O)(=O)N(CC(=O)N1CCN(c2ccccc2)CC1)c1cc(C(F)(F)F)ccc1Cl | 2 | -7 | -1 | 1 | -12
O=C1C(Nc2ccccc2)=C(NS(=O)(=O)c2ccccc2)C(=O)c2ccccc21 | 16 | 0 | 3 | 1 | 17
CC(=O)N1CCc2ccc(S(=O)(=O)N3CCN(C)CC3)cc21 | -1 | 53* | 1 | 0 | -1
CCCCc1ccc(-c2nc(NC(=O)C3C4CCC(O4)C3C(=O)O)sc2C)cc1 (centres undefined) | 0 | -5 | 0 | 0 | 88*
O=S(=O)(NCC1CCCO1)c1ccc(S(=O)(=O)N(Cc2ccc(F)cc2)Cc2ccco2)cc1 (centres undefined) | 10 | 0 | 7 | 1 | 13
CS(=O)(=O)N1CCN(c2ccc(C(=O)N3CCOCC3)cc2[N+](=O)[O-])CC1 | 4 | -1 | 0 | 0 | -3
COc1ccccc1-c1cc(C(=O)Nc2ccccc2SC)no1 | -1 | -6 | 9.0* | 0 | 9
CCOC(=O)CSc1ccc(-c2nc3cc(C)c(C)cc3[nH]2)cn1 | 30 | 57* | 2 | -2 | 14
OC(COCCOc1ccc(Br)cc1)CN1CCCCC1 (centres undefined) | 6 | 71* | 1 | 1 | 3
CCCc1cc(-c2n[nH]c(C)c2-c2ccc(C(=O)OCC)o2)c(O)cc1O | 1 | 36 | 9.6* | 0 | 9
Cc1cc(NS(=O)(=O)c2ccc(NC(=O)c3cc(-c4ccccc4Cl)nc4ccccc34)cc2)no1 | 1 | 60* | 7 | 0 | 12
CC(C)[C@H](NC(=O)c1ccccc1)C(=O)OCC(=O)N1CCN(C(=O)c2ccco2)CC1 | 0 | -5 | 1 | 0 | -5
CC(=O)C(=Nc1ccccc1Cl)NNc1ccc(Cl)cc1 | -14 | 93* | 5 | -2 | 60*
COc1cc(C(=O)NCCc2ccc(S(=O)(=O)N3CCCC3)cc2)cc(OC)c1OC | 2 | -5 | 3 | 0 | -16
O=C(Nc1ccc(N2CCOCC2)cc1)Nc1ccc(Cl)c(Cl)c1 | 15 | 28 | 4 | 0 | 22
COC(=O)c1c(NC(=S)NN2CCN(C)CC2)sc2c1CCC(C)C2 (centres undefined) | 2 | 100* | -1 | 0 | 98
CCN1CCCC1Cn1cnc2c([nH]c3cccc(Cl)c32)c1=O (centres undefined) | 2 | 81* | 1 | 0 | -7
Cc1ccc(C(=O)c2ccccc2C(=O)OCC(=O)Nc2cccc([N+](=O)[O-])c2)cc1 | 61 | 22 | 6 | 2 | 5
CCCCCCn1c(=O)c(-c2ccccc2)c(O)c2ccccc21 | 2 | -10 | 9.5* | 0 | 16
Cc1cccc(-c2ncc(CN3CCN(CCC(C)C)C(CCO)C3)cn2)c1 (centres undefined) | 0 | 74* | -1 | 0 | 13
SMILES | ABCG2 block | Lmaj promast | RAM inhibit | ABCB1 block | WT yeast gro inh
O=C(NC1CCCCC1)C(c1cccnc1)N(C(=O)CCl)c1cccc(Cl)c1 (centres undefined) | 12 | 100* | -1 | 3 | -8
COc1ccc(OC)c(NC(=O)c2ccccc2N(Cc2ccccc2)S(C)(=O)=O)c1 | 1 | 80* | 0 | 0 | 7
Cc1nc2sc(C(=O)Nc3ccccc3)c(N)c2c(C)c1[N+](=O)[O-] | 17 | -6 | 6 | 2 | 14
CCOc1ccc(/C=N/NC(=O)c2[nH]ncc2Br)c(O)c1 | -7 | 99* | 1 | -1 | 49
COc1cc(NC(=S)NC(=O)C(C)C)ccc1NC(=O)c1cc2ccccc2o1 | 4 | 1 | 9.5* | 1 | 18
COc1nc(OC)nc(Oc2ccc([N+](=O)[O-])cc2Cl)n1 | 26 | -12 | 0 | 3 | -19
COc1ccc(CNC(=O)COC(=O)c2ccccn2)cc1 | 1 | -7 | 2 | 0 | 2
CC(C)c1ccc(CNc2ccc([N+](=O)[O-])cn2)cc1 | 0 | 16 | 2 | 0 | 26
COc1cccc(/C=N/N2CCN(c3ccncc3S(=O)(=O)N3CCCCC3)CC2)c1 | 2 | 99* | 1 | 0 | 3
CC1=CN2C(=N)/C(=C/c3ccco3)C(=O)N=C2S1 | 7 | 16 | 4 | 0 | 8
COc1cccc(CC2(CO)CCCN(Cc3ccccc3-c3ccco3)C2)c1 (centres undefined) | 1 | 8 | 0 | 0 | 19
N#Cc1cc(NC2CCCC2)c([N+](=O)[O-])cc1C#N | 4 | 61* | 2 | 1 | -8
O=C(CCNC(=O)c1ccccc1Cl)Nc1ccc(Cl)c(C(F)(F)F)c1 | 79 | 51* | 5 | 2 | -3
O=c1c2ccccc2c(-c2ccc(O)cc2)nn1-c1cccc(C(F)(F)F)c1 | 9 | 6 | 2 | 0 | 83*
Cc1cc([N+](=O)[O-])nn1CCCC(=O)Nc1ccc(Cl)cc1Cl | 7 | 3 | 3 | 0 | -17
CCCC1=NN(c2ccc([N+](=O)[O-])cc2)C(=O)/C1=C/N(C)C | 27 | -5 | 4 | 1 | -4
CC(C(=O)c1ccc(Br)cc1)[n+]1cccc(NC(=O)c2ccccc2)c1 (centres undefined) | -4 | 56* | 1 | -1 | 3
Cc1ccc2nsnc2c1S(=O)(=O)NCCc1c(C)[nH]c2ccc(F)cc12 | 1 | 98* | 1 | 0 | -49
O=C(C1CCCCC1)N1CCN(S(=O)(=O)c2ccc(Cl)cc2)CC1 | 3 | 0 | 2 | 1 | 5
COc1ccc(-c2nnn(CC(=O)N(Cc3ccco3)C(C(=O)NCC3CCCO3)c3ccco3)n2)cc1 (centres undefined) | 2 | -3 | -1 | 0 | -3
CS(=O)(=O)N1CC(C(=O)NC2CCCC2)Oc2ccc(Cl)cc21 (centres undefined) | 4 | -5 | 3 | 1 | -8
c1ccc(-c2nc3ccccn3c2NC2CCCC2)nc1 | 2 | 100* | 2 | 0 | 68*
O=C(Nc1ccccc1)c1ccc(S(=O)(=O)N2CCCCC2)cc1 | 3 | 2 | 2 | 0 | 0
COc1ccc(NC(=O)N(CCCN2CCOCC2)Cc2cccnc2)c(OC)c1 | x | 7 | x | x | 25
